# Test system: Sprague Dawley rats
# Assay: Antiinflammatory activity, carrageenan hind paw edema method
# Assay type: in vivo
# Details: rat, oral, equivalent to 20 mg/kg
# Method in brief: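 Sprague Dawley rats (100-200 g), six per group (3 male, 3 female). Test compound given orally in 1% sodium CMC suspension, equivalent to 20 mg/kg; controls received 1% CMC only. After 30 min, 0.1 ml 1% w/v carrageenan in normal saline injected into the right hind paw plantar surface. Paw volume measured by plethysmometer before dosing and at 0.5, 1, 2, 4 and 6 h. %inhibition = (1−Vt/Vc)×100, using mean relative volume change.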
structure (smiles),measurement,value
"CCc1cccc2c3c([nH]c12)C(CC)(CC(=O)O)OCC3 (racemic) [EC, (RS)-2-(1,8-Diethyl-4,9-dihydro-3H-pyrano[3,4-b]indol-1-yl) acetic acid]",Antiinflammatory activity (6 h) Inhibition of edema (%),81.9%
